Results collected from several papers.
Each line is one published result; the experiments were not run side by side.
Target: Macrophage-stimulating protein receptor (MST1R, Homo sapiens, UniProt Q04912)

| Compound | test | conditions | measurement | value |
| --- | --- | --- | --- | --- |
| CCCOc1ccc(OC)c(F)c1C(=O)c1ccc(C(=O)N[C@@H]2CNC[C@H]2NC(=O)c2ccc3[nH]ncc3c2)cc1 | enzyme activity, inhibitor | 10 µM | remaining activity | 64% |
| O=C(N1CCS(=O)(=O)CC1)N1C[C@H](c2ccc(OC(F)(F)F)cc2)C[C@H](c2nc(C3CC3)no2)C1 | cell-free assay, competition with immobilised ligand | 1 µM | remaining binding | 100% |
| CCCS(=O)(=O)Nc1ccc(F)c(C(=O)c2c[nH]c3ncc(-c4ccc(Cl)cc4)cc23)c1F | enzyme activity, inhibitor | 1 µM | inhibition | < 10% |
| O=C(Nc1cnn(-c2csc(C(=O)NC3COC3)c2)c1)Nc1ccccc1Cl | enzyme activity, inhibitor | 5 µM | remaining activity | 108% |
| CCN(CC)CCNC(=O)c1c(C)[nH]c(/C=C2\C(=O)Nc3ccc(F)cc32)c1C | cell-free assay | 0.3 µM | inhibition | -3% |
| COc1cc(-c2cn(C3CCc4ccccc4N(CC(F)(F)F)C3=O)nn2)ccc1-n1ccc(C)n1 (stereo not shown) | cell-free assay, competition with immobilised ligand | 1 µM | remaining binding | 96% |
| CNC(=O)c1cc(Oc2ccc(NC(=O)Nc3ccc(Cl)c(C(F)(F)F)c3)cc2)ccn1 | cell-free assay | 10 µM | inhibition | -5% |
| CO[C@H]1CC[C@H](CNc2ccc(S(=O)(=O)NC(=O)c3ccc(N4CCN(CC5=C(c6ccc(Cl)cc6)CC(C)(C)CC5)CC4)cc3Oc3cnc4[nH]ccc4c3)cc2[N+](=O)[O-])CC1 | cell-free assay, competition with immobilised ligand | 1 µM | remaining binding | 92% |
| CC(C)(C)c1nc(-c2cccc(NS(=O)(=O)c3c(F)cccc3F)c2F)c(-c2ccnc(N)n2)s1 | enzyme activity, inhibitor, radiometric | 1 µM | remaining activity | 104% |
| Cn1nc(C(F)(F)F)cc1-c1cnc(N2CCc3cc(S(=O)(=O)Nc4c(F)cc(Cl)cc4F)cc(N4CCCC4=O)c32)nc1 | cell-free assay, competition with immobilised ligand | 1 µM | remaining binding | 100% |
| Cc1[nH]c(/C=C2\C(=O)Nc3ccc(F)cc32)c(C)c1C(=O)N[C@H]1CCN(C(=O)N(C)C)C1 | enzyme activity, inhibitor | 1 µM | remaining activity | 96% |
| CC(=O)c1c(NS(C)(=O)=O)c2cc(-c3ccc(Cl)cc3)c(-c3ccc(Cl)cc3Cl)nc2n(C)c1=O | cell-free assay, competition with immobilised ligand | 1 µM | remaining binding | 88% |
| C=CC(=O)Nc1cc(Nc2nccc(Nc3cc(Cl)c(F)cc3C(C)(C)O)n2)c(OC)cc1N1CC[C@@H](N(C)C)C1 | enzyme activity, inhibitor | 1 µM | inhibition | 8% |
| CCc1ccccc1C(=O)Nc1n[nH]c2c(C)c(F)c(C3C(C#N)=C(C)N(C)C(C)=C3C#N)cc12 | cell-free assay, competition with immobilised ligand | 1 µM | remaining binding | 100% |
| Nc1ncnc2occ(-c3ccc(NC(=O)Nc4cc(C(F)(F)F)ccc4F)cc3)c12 | cell-free assay | 20 µM | remaining signal | 7.4% |
| CCN(CC)CCNC(=O)c1c(C)[nH]c(/C=C2\C(=O)Nc3ccc(F)cc32)c1C | enzyme activity, inhibitor | 0.1 µM | remaining activity | 97% |
| O=C(NCc1ncc(C(F)(F)F)cc1Cl)c1ccc2c(c1)C1(CCS(=O)(=O)CC1)[C@H](C1CC1)N2S(=O)(=O)c1ccc(F)cc1 | cell-free assay, competition with immobilised ligand | 1 µM | remaining binding | 99% |
| Cc1cc(NC(=O)c2cccc3cc(-c4cccc5[nH]nc(N)c45)ccc23)ccc1F | enzyme activity, inhibitor | 0.1 µM | activity vs control | 110% |
| CNCc1ccccc1-c1csc([C@@H](C)Nc2nc(C)nc3cc(OC)c(OC)cc23)c1 | cell-free assay, competition with immobilised ligand | 1 µM | remaining binding | 100% |
| COc1cccc2c(NCc3ccccc3)nc(-n3c(N)nc4ccccc43)nc12 | target engagement in cells, inhibitor, chemoproteomics | 20 mM | inhibition | -13.2% |
| O=C1NC(=O)c2cc(Nc3ccc(F)cc3)c(Nc3ccc(F)cc3)cc21 | cell-free assay | 0.5 µM | remaining signal | 100% |
| Cc1ccc(C(=O)NCc2ccsc2)cc1C#Cc1cn(C(C)C)c2ncnc(N)c12 | enzyme activity, inhibitor | 1 µM | activity vs control | 80% |
| Cc1ccc(Nc2nccc(N(C)c3ccc4c(C)n(C)nc4c3)n2)cc1S(N)(=O)=O | cell-free assay | 0.3 µM | inhibition | -3% |
| N#CCCc1ccc2c(c1)-c1[nH]c3ccc([N+](=O)[O-])cc3c1CC(=O)N2 | cell-free assay | 0.5 µM | remaining signal | 107% |
| COc1cc2ncnc(Nc3ccc(Oc4ccccc4)c(C)c3C)c2cc1OC | enzyme activity, inhibitor | 1 µM | inhibition | -3% |
| O=C1Nc2ccc(Cl)cc2C1=Cc1cc(Cl)c(O)c(Cl)c1 | cell-free assay | 0.5 µM | remaining signal | 94.8% |
| O=C(Nc1cnn(-c2csc(C(=O)NC3COC3)c2)c1)Nc1c(F)cccc1Cl | enzyme activity, inhibitor | 5 µM | remaining activity | 100% |
| Cc1cnc(NC2CCOCC2)nc1-n1cnc(C(=O)NC(CN)c2cc(F)cc(Cl)c2)c1 (stereo not shown) | enzyme activity, inhibitor, radiometric | 1 µM | remaining activity | 107% |
